From PubChem
TAAR1 antagonist: human TAAR1 antagonists, primary screen, Fluo-8 calcium fluorescence, CHO RD-HGA16 cells; Trace amine-associated receptor 1 (Homo sapiens), Q96RJ0; antagonist; inhibition, % at 3 µM; 360,000 tested, 1.5% active; AID 624466, 2012;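 active = inhibition above a per-plate cutoff, the mean inhibition of test compounds on that plate plus 3 SD, cut at about 49% in these data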;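 note: 0% = DMSO plus EC80 beta-PEA response and 100% = DMSO alone without agonist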
Target sequence (Q96RJ0 whole entry, looked up): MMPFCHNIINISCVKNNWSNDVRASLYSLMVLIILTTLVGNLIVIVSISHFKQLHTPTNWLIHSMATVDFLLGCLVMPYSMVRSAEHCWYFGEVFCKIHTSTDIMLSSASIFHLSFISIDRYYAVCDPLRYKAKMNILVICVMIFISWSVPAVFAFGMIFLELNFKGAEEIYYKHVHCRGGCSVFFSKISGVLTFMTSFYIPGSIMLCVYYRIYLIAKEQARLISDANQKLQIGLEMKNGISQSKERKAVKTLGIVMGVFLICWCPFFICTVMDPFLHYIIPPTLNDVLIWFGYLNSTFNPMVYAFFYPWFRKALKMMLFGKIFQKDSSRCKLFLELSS
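Assay system: CHO-derived RD-HGA16 cells stably expressing human TAAR1 plus Gα16. Timing: 140 s kinetic read after compound, 140 s after agonist. Technique: kinetic Fluo-8 calcium fluorescence measurement. Measure: % inhibition of agonist calcium response.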
OX1R antag-1: OX1R (HCRTR1) antagonists, primary screen, fluorescence, CHO/OX1R cells, Fluo-8 calcium, orexin A. 330,000 tested, 0.43% active. Orexin/Hypocretin receptor type 1 (Homo sapiens), O43613. Fluo-8 calcium fluorescence. inhibition, % at 5 µM;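 active = inhibition above its plate's threshold, mean inhibition of all tested compounds on the plate plus 3 SD, cut at about 37% in these data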;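 note: 0% = orexin A challenge wells and 100% = SB-334867-A antagonist wells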
GPR7 antagonist: GPR7 receptor antagonists, primary screen, cell-based, fluorescence, single concentration; GPR7-expressing cells, fluorescence antagonist assay; Neuropeptides B/W receptor type 1 (Homo sapiens), P48145; inhibition, % at 4.4 µM; 290,000 tested, 1.1% active; in the data active = inhibition above about 16%, passing the limit was not always enough;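 note: cells stimulated with the agonist NPW; 0% = agonist with vehicle and 100% = vehicle without agonist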
Target sequence (P48145 whole entry, looked up): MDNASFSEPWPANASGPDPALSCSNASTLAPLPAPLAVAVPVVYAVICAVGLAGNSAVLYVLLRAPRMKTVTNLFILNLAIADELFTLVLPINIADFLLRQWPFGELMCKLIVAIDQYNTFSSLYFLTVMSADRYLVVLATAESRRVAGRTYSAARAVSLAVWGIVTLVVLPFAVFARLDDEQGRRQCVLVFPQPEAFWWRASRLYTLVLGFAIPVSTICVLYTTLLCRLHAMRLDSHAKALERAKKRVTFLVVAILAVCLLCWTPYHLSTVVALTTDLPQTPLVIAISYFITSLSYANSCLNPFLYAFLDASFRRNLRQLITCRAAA
OX1R antag-2: antagonists of human orexin 1 receptor (OX1R). OX1R-expressing cells, FRET antagonist read-out. 330,000 tested, 1.8% active. inhibition, % at 6.6 µM. AID 485270, 2010. Orexin/Hypocretin receptor type 1 (Homo sapiens), O43613; in the data active = inhibition mostly above about 38%, no sharp cut-off; inactive = mostly below about 40%;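 note: 0% = agonist challenge alone and 100% = reference antagonist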
TAAR1 agonist: human TAAR1 agonists, primary screen, Fluo-8 calcium fluorescence, CHO RD-HGA16 cells | Trace amine-associated receptor 1 (Homo sapiens), Q96RJ0 | vehicle wells 0%, saturating PEA agonist 100% | activation, % at 3 µM | 360,000 tested, 0.99% active | AID 624467, 2012;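 active = activation above the mean activation of all test compounds in the run plus 3 SD, cut at about 38% in these data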
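test system = CHO RD-HGA16 cells carrying human TAAR1 plus Gα16 | schedule = 17-24 h seeding, 75 min 37 °C dye, 30 min RT | compound dosing = 3 µM single concentration | control set = DMSO and PEA EC100 | replicates = n 1 | signal = Fluo-8 fluorescence, 5 s baseline then 140 s kinetic read | measure = percent activation vs PEA EC100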
CHO parental Ca: ATP-evoked calcium signal inhibitors, parental CHO, primary screen, counter-screen for OX1R antagonist project, cell-based, fluorescence, Fluo-8 calcium dye; parental CHO-K1, ATP-induced calcium, Fluo-8 fluorescence; inhibition, % at 5.6 µM; 330,000 tested, 0.63% active;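 active = inhibition above that plate's mean sample inhibition plus 3 SD, cut at about 26% in these data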;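 note: 0% = ATP-challenged DMSO wells and 100% = DMSO wells without ATP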
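Test system: untransfected parental CHO cell line. Compound: one dose, 5.6 µM nominal. Detection: intracellular calcium via Fluo-8 no-wash fluorescent dye. Measure: % inhibition. Benchmarks: ATP-challenged DMSO wells low, unchallenged DMSO wells high.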
TAAR1 ag confirm: human TAAR1 agonists, retest of hits, confirmation, Fluo-8 calcium fluorescence, CHO RD-HGA16 cells | scaled: DMSO 0%, maximal phenethylamine 100% | shares compounds with TAAR1 agonist | 2,400 tested, 82% active | activation, % at 3 µM;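 active = activation above a cutoff set at the run's mean compound activation plus 3 SD, cut at about 39% in these data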
Ga16 ag counter: nonselective calcium mobilization agonists, CHO-Ga16 cells, counter-screen for hTAAR1 agonist project, cell-based, fluorescence, CHO-Ga16 parental line. shares compounds with TAAR1 agonist. Fluo-8 calcium fluorescence; normalized to maximal ATP response, DMSO zero. activation, % at 3 µM. 2,400 tested, 50% active. AID 651787, 2012;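 active = activation above the run cutoff, the mean activation over all tested wells plus 3 SD, cut at about 12% in these data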;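 note: 0% = DMSO wells and 100% = maximal ATP response on the peak over basal ratio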
TAAR1 desens: TAAR1 desensitization by agonist hits, confirmation, counter-screen for TAAR1 agonist project, cell-based, fluorescence, tachyphylaxis; shares compounds with TAAR1 agonist; CHO RD-HGA16 hTAAR1, Fluo-8 calcium, beta-PEA response inhibition; inhibition, % at 3 µM; 2,400 tested, 46% active;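 active = inhibition above the run cutoff, the mean inhibition of all test compounds plus 3 SD, cut at about 49% in these data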;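 note: beta-PEA stimulus applied at its EC80; loss of beta-PEA calcium signal after compound pretreatment read as receptor desensitization; 0% = DMSO with beta-PEA at EC80 and 100% = DMSO alone without agonist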
Ga16 antag count: inhibition of ATP-evoked calcium response in CHO-Ga16 cells, counter-screen for TAAR1 agonist project, cell-based, fluorescence. CHO-Ga16 ATP-induced calcium, Fluo-8 fluorescence. shares compounds with TAAR1 agonist. 2,400 tested, 39% active. inhibition, % at 3 µM;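 active = inhibition above the plate's mean compound inhibition plus 3 SD, computed per plate, cut at about 22% in these data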;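 note: 0% = EC80 ATP with DMSO and 100% = DMSO wells without ATP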
The depositor's hits bear a star. Most compounds without a hit are left out; they make up all but 4.5% or so of the library.

`Cc1nc(NC(=O)c2ccccc2)sc1-c1csc(NCCc2ccccc2)n1` gave TAAR1 antagonist 47.9, OX1R antag-1 -5.7, GPR7 antagonist 5.6, OX1R antag-2 21.3, TAAR1 agonist 63.9*, CHO parental Ca -7.3, TAAR1 ag confirm 61.2*, Ga16 ag counter 20.9*, TAAR1 desens 58.2* and Ga16 antag count 34.3*.
For CC(C)C[C@H](NC(=O)c1ccccn1)C(=O)N1CCC[C@H]1C(=O)NCc1ccccc1 the results were TAAR1 antagonist -7.8 and TAAR1 agonist 3.5.
Screening Cc1ccc(S(=O)(=O)NC(=O)Cn2nnc(-c3ccccc3)c2COc2ccc3ccccc3c2)cc1 returned TAAR1 antagonist -6.1 and TAAR1 agonist 3.7.
O=c1[nH]ncc(N/N=C\c2ccc(O)cc2O)c1Cl was read as TAAR1 antagonist 30.1, OX1R antag-1 -18.7, GPR7 antagonist -18.2, OX1R antag-2 15.2, TAAR1 agonist 73.5*, CHO parental Ca -7.9, TAAR1 ag confirm 79.9*, Ga16 ag counter 1.0, TAAR1 desens 66.8* and Ga16 antag count 9.1.
`C=CCN1C(=O)c2ccc(C(=O)OCC(=O)N(CC)c3c(N)n(Cc4ccccc4)c(=O)[nH]c3=O)cc2C1=O` gave TAAR1 antagonist 2.0 and TAAR1 agonist 5.0.
`Cc1cc(C)c(NC(=O)CSc2nnc(-c3ccco3)n2N)c(C)c1` gave TAAR1 antagonist -9.5, OX1R antag-1 -25.4, GPR7 antagonist -5.4, OX1R antag-2 14.1, TAAR1 agonist 9.1 and CHO parental Ca -3.1.
For O=C(C(=O)N1CCC(CNC(=O)c2cccnc2Cl)CC1)c1cc2ccccc2o1 the results were TAAR1 antagonist -29.2 and TAAR1 agonist 1.6.
`O=C(NCC(c1ccco1)N1CCc2ccccc2C1)C(=O)Nc1ccc(F)cc1F` (stereo not drawn) gave TAAR1 antagonist 13.8, OX1R antag-1 -6.5, OX1R antag-2 21.2, TAAR1 agonist 58.0*, CHO parental Ca -16.4, TAAR1 ag confirm 41.5*, Ga16 ag counter 5.3, TAAR1 desens 10.0 and Ga16 antag count 15.5.
`CC(=O)c1c(C)[nH]c(C(=O)COC(=O)c2cc(C)oc2C)c1C` gave TAAR1 antagonist 16.3, OX1R antag-1 18.0, OX1R antag-2 14.7, TAAR1 agonist 8.2 and CHO parental Ca -4.6.
Screening Cc1cccc(C(=O)N(CC(=O)Nc2sc(C)c(C)c2C(N)=O)C2CCCC2)c1 returned TAAR1 antagonist 36.2, OX1R antag-1 -29.5, GPR7 antagonist -4.2, OX1R antag-2 26.9, TAAR1 agonist 15.6 and CHO parental Ca -35.6.
Cc1ccc(NC(=O)COc2cccc3ccc(C)nc23)c(Br)c1 was read as TAAR1 antagonist 89.5*, OX1R antag-1 -87.3, GPR7 antagonist -5.2, OX1R antag-2 20.2, TAAR1 agonist 86.8*, CHO parental Ca -6.3, TAAR1 ag confirm 2.9, Ga16 ag counter 5.1, TAAR1 desens 28.0 and Ga16 antag count 22.0*.
For COC(=O)[C@]12C[C@H](CC(=O)NCCCCc3ccccc3)C(=O)N(Cc3ccc4c(c3)OCO4)C1=C[C@H](COCc1ccccc1)O[C@@H]2C the results were TAAR1 antagonist -13.3 and TAAR1 agonist 2.2.
`Clc1ccc(-c2nc3ccncc3[nH]2)cc1` gave TAAR1 antagonist 19.2, OX1R antag-1 -19.4, GPR7 antagonist 5.5, OX1R antag-2 0.3, TAAR1 agonist 48.6*, CHO parental Ca -0.9, TAAR1 ag confirm 71.7*, Ga16 ag counter -0.8, TAAR1 desens 39.9 and Ga16 antag count 7.6.
Screening O=c1c2c([N+](=O)[O-])cc([N+](=O)[O-])cc2sn1-c1ccc(Br)cc1 returned OX1R antag-1 -11.2, GPR7 antagonist 0.0, OX1R antag-2 18.9 and CHO parental Ca -4.9.
For CNC(=O)N1c2ccccc2CCc2ccccc21 the results were TAAR1 antagonist -10.6, OX1R antag-1 1.1, GPR7 antagonist -4.5, OX1R antag-2 5.2, TAAR1 agonist 2.5 and CHO parental Ca 0.1.
Screening Cc1ccccc1OCC(=O)NNC(=S)NC(=O)c1ccco1 returned TAAR1 antagonist 14.3, OX1R antag-1 7.1, GPR7 antagonist -8.7, OX1R antag-2 3.7, TAAR1 agonist 64.9*, CHO parental Ca -4.9, TAAR1 ag confirm 29.4, Ga16 ag counter 22.8*, TAAR1 desens 11.9 and Ga16 antag count 20.0.
CN(Cc1ccccc1)C(=O)c1[nH]cnc1C(=O)Nc1ccccc1F was read as TAAR1 antagonist 4.1 and TAAR1 agonist 0.5.
For N#Cc1c(NCCN)nc(-c2ccccc2)c2c1CCCC2 the results were TAAR1 antagonist -27.7, OX1R antag-1 -10.7, GPR7 antagonist -5.7, OX1R antag-2 10.7, TAAR1 agonist 54.2*, CHO parental Ca -24.8, TAAR1 ag confirm 37.9*, Ga16 ag counter 5.1, TAAR1 desens 9.4 and Ga16 antag count 8.2.
Screening O=C(/C=C/c1ccc(O)c([N+](=O)[O-])c1)c1ccc2ccccc2c1 returned TAAR1 antagonist 39.5, OX1R antag-1 -7.8, GPR7 antagonist -16.8, OX1R antag-2 6.8, TAAR1 agonist 65.7*, CHO parental Ca 6.2, TAAR1 ag confirm 31.9, Ga16 ag counter 38.0*, TAAR1 desens 23.8 and Ga16 antag count 19.3.
For C[C@@H]1CN([C@H](C)CO)C(=O)CCCn2nncc2CO[C@H]1CN(C)C(=O)Nc1ccc(N2CCN(C)CC2)cc1 the results were TAAR1 antagonist -3.1 and TAAR1 agonist 0.4.
CC(C)(C)c1ccc(OCCCC(=O)Nc2nnc(C3CC3)s2)cc1 was read as TAAR1 antagonist -38.4 and TAAR1 agonist -0.2.
